Source: ChEMBL document CHEMBL5131377, “Structure-Activity Relationship Studies of Trisubstituted Isoxazoles as Selective Allosteric Ligands for the Retinoic-Acid-Receptor-Related Orphan Receptor γt” (J Med Chem, 2021)

Experiments:
[1] = Microsomal stability in human liver microsomes assessed as intrinsic clearance at 1 uM measured up to 50 mins in presence of NADPH by LC-MS/MS analysis; type: ADME, Microsome
Method in brief: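 Oxidative stability in NADPH-supplemented human liver microsomes; compound at 1 μM, depletion followed by LC–MS/MS for up to 50 min at 37 °C. Intrinsic clearance calculated from half-life, assay volume and microsomal protein amount (μL/min/mg).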

[2] = Kinetic aqueous solubility of compound in HEPES buffer at pH 7.4 at 500 uM measured after 90 mins by spectrophotometry analysis; type: physicochemical
Method in brief: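 Compound-saturated HEPES buffer (pH 7.4, from DMSO stocks, 500 μM) shaken 90 min at room temperature, filtered, then diluted with an equal volume of acetonitrile.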

[3] = Stability in human plasma assessed as parent compound remaining at 5 uM measured after 1 hr by LC-MS/MS analysis relative to control; type: ADME, cell-free; conditions: read-out: Stability
Method in brief: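 Compound at 5 μM incubated 1 h at 37 °C in 50% human plasma in PBS; % remaining determined by LC–MS.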

[4] = Permeability of the compound at 500 uM after 20 hrs by PAMPA; type: ADME
Method in brief: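 Artificial membrane permeation with 500 μM compound in the donor compartment; after 20 h, receiver wells read by spectrophotometry and % flux derived by normalizing to flux across a blank filter.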

CLH [1] | Kinetic_solubility [2] | remaining at 1 h, 5 µM [3] | permeability [4] | Structure (SMILES)
0.4 µL/min/mg | 423 µM | 95.5% | 29.7% | O=C(O)c1ccc(-c2nn(C(=O)c3c(Cl)cccc3C(F)(F)F)c3ccccc23)cc1
31.2 µL/min/mg | 460 µM | 79.1% | 36.1% | O=C(O)c1ccc(NCc2c(-c3c(Cl)cccc3C(F)(F)F)noc2-c2cc[nH]c2)cc1
77 µL/min/mg | 445 µM | 97.1% | 37.3% | O=C(O)c1ccc(OCc2c(-c3c(Cl)cccc3C(F)(F)F)noc2-c2cc[nH]c2)cc1F
68 µL/min/mg | 421 µM | 89.5% | 50.5% | O=C(O)c1ccc(OCc2c(-c3c(Cl)cccc3C(F)(F)F)noc2-c2ccc[nH]2)cc1
8.8 µL/min/mg | 476 µM | 100% | 23% | O=C(O)c1ccc(OCc2c(-c3c(Cl)cccc3C(F)(F)F)noc2-c2cn[nH]c2)cc1
57.8 µL/min/mg | 436 µM | 74.2% | 40.9% | O=C(O)c1ccc(OCc2c(-c3c(Cl)cccc3C(F)(F)F)noc2-c2cc[nH]c2)cc1
69 µL/min/mg | 392 µM | 59.5% | 40.3% | O=C(O)c1ccc(/C=C/c2c(-c3c(Cl)cccc3C(F)(F)F)noc2-c2cc[nH]c2)cc1
